Laboratory results taken from ChEMBL document CHEMBL4011645, “New Inhibitor Targeting Signal Transducer and Activator of Transcription 5 (STAT5) Signaling in Myeloid Leukemias” (J Med Chem, 2017).
The source made the active and inactive calls. The calls are words filed in the database; no cut-off is given here.

Experiments:
K562 [1] = assay: Antiproliferative activity against human K562 cells at 10 uM after 72 hrs by MTT assay; format: functional, cell-based
Method in brief: (§1)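 Screen at a single 10 μM, DMSO as vehicle control, growth followed at 24, 48 and 72 h. Readouts: MTT (0.2×10^5 cells/well in X-Vivo, 4 h MTT, SDS/HCl lysis, OD 570 nm) and trypan blue exclusion counts of living cells. n = 3 in triplicates, mean ± SEM.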

KU812 cell line [2] = assay: Antiproliferative activity against human KU812 cells at 10 uM up to 72 hrs by MTT assay; format: functional, cell-based; method in brief: as §1
K562 [3] = assay: Antiproliferative activity against human K562 cells at 10 uM after 72 hrs by trypan blue assay; format: functional, cell-based; method in brief: as §1
KU812 cell line [4] = assay: Antiproliferative activity against human KU812 cells at 10 uM after 72 hrs by trypan blue assay; format: functional, cell-based; method in brief: as §1
KU812 cell line [5] = assay: Antiproliferative activity against human KU812 cells after 48 hrs by MTT assay; format: functional, cell-based; conditions: KU812, 48 h
Method in brief: (§2)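 K562 or KU812 cells (RPMI/10% FBS, 37 °C, 5% CO2) exposed to 100 nM–50 μM for 48 h. 0.2×10^5 cells per well in phenol-red-free X-Vivo, MTT 4 h, lysis overnight in 10% SDS/0.003% HCl, absorbance at 570 nm. EC50 fitted; n = 3 in triplicates, mean ± SEM.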

K562 [6] = assay: Antiproliferative activity against human K562 cells after 48 hrs by MTT assay; format: functional, cell-based; conditions: K562, 48 h; method in brief: as §2
KU812 cell line [7] = assay: Antiproliferative activity against human KU812 cells at 10 uM after 48 hrs by MTT assay; format: functional, cell-based; method in brief: as §1
K562 [8] = assay: Antiproliferative activity against human K562 cells at 10 uM after 48 hrs by trypan blue assay; format: functional, cell-based; method in brief: as §1
K562 [9] = assay: Antiproliferative activity against human K562 cells at 10 uM after 48 hrs by MTT assay; format: functional, cell-based; method in brief: as §1
KU812 cell line [10] = assay: Antiproliferative activity against human KU812 cells at 10 uM after 48 hrs by trypan blue assay; format: functional, cell-based; method in brief: as §1
KU812 cell line [11] = assay: Induction of apoptosis in human KU812 cells at 10 uM after 48 hrs by FITC-Annexin V and 7-amino-actinomycin D staining-based flow cytometry method; format: functional, cell-based
Method in brief: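 After 48 h culture with 10 μM or DMSO, 10^6 cells stained with FITC-Annexin V and 7-AAD for 15 min at 4 °C. Percentage of apoptotic cells measured by flow cytometry; n = 3 in triplicates, mean ± SEM.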

[12] = target: T1, Signal transducer and activator of transcription 5A (Homo sapiens) (UniProt P42229); assay: Inhibition of STAT5 phosphorylation in human KU812 cells at 10 uM after 72 hrs by Western blot method; format: cell-based
T1 sequence (whole entry): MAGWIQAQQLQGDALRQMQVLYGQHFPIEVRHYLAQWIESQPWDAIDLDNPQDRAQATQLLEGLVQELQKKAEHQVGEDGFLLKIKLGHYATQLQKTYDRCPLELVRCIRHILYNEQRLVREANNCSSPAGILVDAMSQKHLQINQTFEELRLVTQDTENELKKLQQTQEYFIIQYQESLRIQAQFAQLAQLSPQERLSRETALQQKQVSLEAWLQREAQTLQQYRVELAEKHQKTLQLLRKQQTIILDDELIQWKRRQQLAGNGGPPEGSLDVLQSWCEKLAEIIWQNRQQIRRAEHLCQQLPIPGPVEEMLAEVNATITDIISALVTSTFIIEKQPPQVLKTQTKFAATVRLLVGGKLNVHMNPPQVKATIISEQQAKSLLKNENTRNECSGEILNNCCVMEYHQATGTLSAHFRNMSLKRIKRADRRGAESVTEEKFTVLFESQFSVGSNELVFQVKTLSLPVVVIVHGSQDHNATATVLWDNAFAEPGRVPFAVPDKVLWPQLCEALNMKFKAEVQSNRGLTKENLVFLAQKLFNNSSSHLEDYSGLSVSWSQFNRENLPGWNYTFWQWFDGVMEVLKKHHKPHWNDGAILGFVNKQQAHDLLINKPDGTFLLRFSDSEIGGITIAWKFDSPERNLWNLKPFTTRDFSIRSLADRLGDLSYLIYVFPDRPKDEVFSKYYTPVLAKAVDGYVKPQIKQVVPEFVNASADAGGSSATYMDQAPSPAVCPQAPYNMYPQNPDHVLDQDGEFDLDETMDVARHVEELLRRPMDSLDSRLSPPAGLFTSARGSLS
Method in brief: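 Western blot of KU812 cells 72 h after exposure to 10 µM. Lysates in 2x Laemmli buffer were run on SDS-PAGE and transferred to nitrocellulose. Blots were probed with P-Y694/699-STAT5 and STAT5 antibodies and detected by ECL.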

KU812 cell line [13] = assay: Antiproliferative activity against human KU812 cells at 10 uM after 24 hrs by MTT assay; format: functional, cell-based; method in brief: as §1
KU812 cell line [14] = assay: Antiproliferative activity against human KU812 cells at 10 uM after 24 hrs by trypan blue assay; format: functional, cell-based; method in brief: as §1
K562 [15] = assay: Antiproliferative activity against human K562 cells at 10 uM after 24 hrs by MTT assay; format: functional, cell-based; method in brief: as §1
K562 [16] = assay: Antiproliferative activity against human K562 cells at 10 uM after 24 hrs by trypan blue assay; format: functional, cell-based; method in brief: as §1

| EC50 (K562 [6]) [µM] | SMILES | Activity (K562 [1]) | Activity (KU812 cell line [2]) | Activity (K562 [3]) | Activity (KU812 cell line [4]) | EC50 (KU812 cell line [5]) [µM] | further results |
| --- | --- | --- | --- | --- | --- | --- | --- |
| – | CC1(C)CCN(CCOc2ccc3[nH]ccc3c2)c2ccc(-c3cccc([N+](=O)[O-])c3)cc21 | inactive | inactive | inactive | inactive | – | – |
| 15.6 | CC1(C)CCN(CCOc2ccc3[nH]ccc3c2)c2ccc(Br)cc21 | – | – | – | – | 7.59 | – |
| – | CC1(C)CCN(CCOc2ccc3[nH]ccc3c2)c2ccc(-c3ccccn3)cc21 | inactive | inactive | inactive | inactive | – | – |
| – | CCOC(=O)Cn1ccc2cc(OCCN3CCC(C)(C)c4ccccc43)ccc21 | inactive | inactive | inactive | inactive | – | – |
| – | CC1(C)CCN(CCOc2ccc3c(ccn3CC(=O)O)c2)c2ccccc21 | – | – | – | – | – | Activity (KU812 cell line [7]): inactive; Activity (K562 [8]): inactive; Activity (K562 [9]): inactive; Activity (KU812 cell line [10]): inactive |
| – | Cn1ccc2cc(OCCN3CCC(C)(C)c4ccccc43)ccc21 | inactive | inactive | inactive | inactive | – | – |
| 13 | CC1(C)CCN(CCOc2ccc3[nH]ccc3c2)c2ccc(-c3ccc(Cl)nc3)cc21 | – | – | – | Active | 5.41 | Activity (KU812 cell line [11]): Active |
| – | CC1(C)CCN(CCOc2ccc3c(ccn3CC(=O)O)c2)c2ccc(C(=O)C3CCCCC3)cc21 | – | – | – | – | 197 | inhibition [12]: Active |
| – | CC1(C)CCN(CCOc2ccc3[nH]ccc3c2)c2ccc(C(=O)C3CCCCC3)cc21 | inactive | – | inactive | – | – | Activity (KU812 cell line [7]): inactive; Activity (KU812 cell line [13]): Active; Activity (K562 [8]): Active; Activity (K562 [9]): Active; Activity (KU812 cell line [14]): Active; Activity (KU812 cell line [10]): inactive |
| 78.1 | CC1(C)CCN(CCOc2ccc3[nH]ccc3c2)c2ccccc21 | – | – | – | – | 14.6 | Activity (KU812 cell line [13]): Active; Activity (K562 [15]): Active; Activity (K562 [16]): Active; Activity (KU812 cell line [14]): Active |
| 22.7 | CC1(C)CCN(CCOc2ccc3[nH]ccc3c2)c2ccc(-c3ccncc3)cc21 | – | – | Active | Active | 9.38 | Activity (KU812 cell line [11]): Active |
